Laboratory results from ChEMBL document CHEMBL3862029, “Discovery of 8-Membered Ring Sulfonamides as Inhibitors of Oncogenic Mutant Isocitrate Dehydrogenase 1” (ACS Med Chem Lett, 2016).
≈ marks a conversion by molar mass, not a printed value. Calls of active or inactive are those of the source. The rule behind the calls is not given here.

Legend:
[1] = system: Isocitrate dehydrogenase [NADP] cytoplasmic (Homo sapiens), O75874 [R132H]; assay: Inhibition of human C-terminal His8-tagged IDH1-R132H mutant expressed in Escherichia coli Rosetta cells assessed as inhibition of ketoreductase activity measured as NADPH consumption preincubated for 60 mins followed by addition of NADPH and alpha-KG as substrate measured after 50 mins using Mg2+ as cofactor in presence of tween-20 detergent by resazurin/diaphorase-coupled fluorescence analysis
Chain of Isocitrate dehydrogenase [NADP] cytoplasmic (Homo sapiens), O75874 [R132H] (O75874 whole entry R132H): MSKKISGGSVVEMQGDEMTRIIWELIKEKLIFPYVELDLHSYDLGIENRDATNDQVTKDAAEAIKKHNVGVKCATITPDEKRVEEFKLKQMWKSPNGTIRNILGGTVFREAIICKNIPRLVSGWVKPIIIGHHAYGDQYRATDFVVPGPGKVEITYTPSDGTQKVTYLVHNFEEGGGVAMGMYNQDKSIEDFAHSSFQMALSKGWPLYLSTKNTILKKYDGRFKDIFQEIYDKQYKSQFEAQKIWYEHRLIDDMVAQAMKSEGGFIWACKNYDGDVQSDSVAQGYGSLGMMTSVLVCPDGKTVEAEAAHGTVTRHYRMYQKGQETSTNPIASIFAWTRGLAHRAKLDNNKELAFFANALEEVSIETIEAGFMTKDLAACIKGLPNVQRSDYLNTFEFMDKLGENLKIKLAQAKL
Outline: (§1)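 IDH1-R132H–Mg2+ ketoreductase assay reading NADPH consumption through a diaphorase-coupled fluorescence reaction. Buffer contained 0.01% Tween 20 against aggregation. Primary screen at 15 μM in duplicate, with positives set at ≥60% inhibition in both replicates. Retests were in 8-point dose.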

[2] = biological target: T1, Isocitrate dehydrogenase [NADP] cytoplasmic (Homo sapiens, UniProt O75874, R132H); assay: Inhibition of human C-terminal His8-tagged IDH1-R132H mutant expressed in Escherichia coli Rosetta assessed as inhibition of ketoreductase activity by measuring NADPH consumption preincubated for 60 mins followed by addition of alpha-KG as substrate measured after 50 mins in presence of NADPH and Mg2+ by resazurin based diaphorase-coupled fluorescence assay; outline: as §1
Target sequence in this assay (O75874 2-414 R132H limits assumed): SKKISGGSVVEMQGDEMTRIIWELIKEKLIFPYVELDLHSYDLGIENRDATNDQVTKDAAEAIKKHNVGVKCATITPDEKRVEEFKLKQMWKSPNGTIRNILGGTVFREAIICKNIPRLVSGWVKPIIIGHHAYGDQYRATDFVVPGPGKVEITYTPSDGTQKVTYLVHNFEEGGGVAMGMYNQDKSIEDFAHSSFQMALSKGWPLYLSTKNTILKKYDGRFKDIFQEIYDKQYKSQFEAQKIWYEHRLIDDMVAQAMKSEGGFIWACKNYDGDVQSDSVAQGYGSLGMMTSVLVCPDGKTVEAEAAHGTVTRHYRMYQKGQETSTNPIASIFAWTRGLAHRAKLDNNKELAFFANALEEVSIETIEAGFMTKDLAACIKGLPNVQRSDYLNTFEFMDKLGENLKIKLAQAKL

[3] = biological target: Isocitrate dehydrogenase [NADP] cytoplasmic (Homo sapiens, UniProt O75874, R132C); assay: (§2) Inhibition of human C-terminal His8-tagged IDH1-R132C mutant expressed in Escherichia coli Rosetta assessed as inhibition of ketoreductase activity by measuring NADPH consumption preincubated for 10 mins followed by addition of NADPH and alpha-KG as substrate by fluorescence method
Chain of Isocitrate dehydrogenase [NADP] cytoplasmic (Homo sapiens, UniProt O75874, R132C) (O75874 2-414 R132C limits assumed): as the sequence (O75874 2-414 R132H limits assumed) above, with H131C counted along it

[4] = biological target: Isocitrate dehydrogenase [NADP] cytoplasmic (Homo sapiens, UniProt O75874); assay: Inhibition of wild type human C-terminal His8-tagged IDH1 expressed in Escherichia coli Rosetta cells assessed as reduction in isocitrate to alpha-KG conversion preincubated for 15 mins followed by substrate addition in presence of NADP+ by resazurin based diaphorase-coupled fluorescence assay
Chain of Isocitrate dehydrogenase [NADP] cytoplasmic (Homo sapiens, UniProt O75874) (O75874 whole entry): as the sequence (O75874 whole entry R132H) above, with H132R counted along it
Outline: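 Wild-type IDH1 activity read as NADPH production from NADP+ and isocitrate, through a diaphorase-coupled fluorescence reaction analogous to the primary screen.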

[5] = system: Isocitrate dehydrogenase [NADP] cytoplasmic (Homo sapiens), O75874 [R132H]; assay: Inhibition of human C-terminal His8-tagged IDH1-R132H mutant expressed in Escherichia coli Rosetta cells assessed as change in melting temperature at 5 uM measured over 20 mins using SYPRO orange dye by DSF analysis
Outline: (§3)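 Differential scanning fluorimetry of recombinant enzyme, giving melting temperature shift with compound present. Mean of 3 independent experiments, each with 7 replicates.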

[6] = system: Isocitrate dehydrogenase [NADP] cytoplasmic (Homo sapiens), O75874 [R132C]; assay: Inhibition of human C-terminal His8-tagged IDH1-R132C mutant expressed in Escherichia coli Rosetta cells assessed as change in melting temperature at 5 uM measured over 20 mins using SYPRO orange dye by DSF analysis; outline: as §3
Chain of Isocitrate dehydrogenase [NADP] cytoplasmic (Homo sapiens), O75874 [R132C] (O75874 whole entry R132C): as the sequence (O75874 whole entry R132H) above, with H132C counted along it

[7] = system: Isocitrate dehydrogenase [NADP] cytoplasmic (Homo sapiens), O75874 [R132H]; assay: (§4) Inhibition of IDH1-R132H mutant (unknown origin) expressed in human HA1EM cells assessed as suppression of R-2HG secretion measured after 72 hrs by LC-MS/MS analysis; type: cell-based
Outline: (§5)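 HA1E-M cells (HEK-293 derivative) engineered to overexpress IDH1-R132H and release R-2HG into growth media. Compound treatment for 72 h, then R-2HG in conditioned media measured by LC-MS. Values normalized to DMSO-treated controls; EC50 from three independent experiments, each run in triplicate.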

[8] = biological target: T1, Isocitrate dehydrogenase [NADP] cytoplasmic; assay: as §4; type: cell-based; outline: as §5
Target sequence in this assay (O75874 whole entry R132H): as the sequence (O75874 whole entry R132H) above

[9] = system: Isocitrate dehydrogenase [NADP] cytoplasmic (Homo sapiens), O75874 [R132H]; assay: (§6) Competitive inhibition of recombinant human C-terminal His8-tagged IDH1-R132H mutant expressed in Escherichia coli Rosetta cells assessed as inhibition of ketoreductase activity by measuring NADPH consumption preincubated for 10 mins followed by addition of NADPH and varying levels of alpha-KG as substrate in presence of constant Mg2+ concentration by fluorescence method
[10] = system: Isocitrate dehydrogenase [NADP] cytoplasmic (Homo sapiens), O75874 [R132H]; assay: as §6, with “and” for “and varying levels of”, “varying levels of” for “constant”
[11] = Thermodynamic solubility of the compound in PBS at 100 uM and pH 7.4 measured after 18 hrs by UPLC-MS analysis; type: physicochemical; details: read-out: Therm_solubility
[12] = Octanol-phosphate buffer partition coefficient, log D of compound at pH 7.4 at 67 uM; type: physicochemical
[13] = Half life in mouse liver microsomes at 1 uM by LC-MS/MS analysis; type: ADME
[14] = Half life in human liver microsomes at 1 uM by LC-MS/MS analysis; type: ADME
[15] = Protein binding in mouse plasma at 5 uM measured after 5 hrs by rapid equilibrium dialysis method; type: ADME, cell-free; details: read-out: PPB (converted)
[16] = Protein binding in human plasma at 5 uM measured after 5 hrs by rapid equilibrium dialysis method; type: ADME, cell-free; details: read-out: PPB (converted)
[17] = Cytotoxicity against human HA1EM cells assessed as decrease in intracellular ATP levels up to 10 uM measured after 72 hrs by CellTiter-Glo assay; type: toxicity, cell-based
Outline: (§7)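 IDH1-R132H-overexpressing HA1E-M cells treated for 72 h. After media harvest, viability assessed by morphology and ATP levels. Values are normalized to DMSO controls, mean ± SD of three independent experiments each run in triplicate.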

[18] = Cytotoxicity against human HA1EM cells assessed as decrease in intracellular ATP levels at >10 uM measured after 72 hrs by CellTiter-Glo assay; type: toxicity, cell-based; outline: as §7
[19] = Cytotoxicity against human THP1 cells assessed as decrease in intracellular ATP levels up to 10 uM measured after 72 hrs by CellTiter-Glo assay; type: toxicity, cell-based; details: thp-1, 72 h
[20] = system: Isocitrate dehydrogenase [NADP] cytoplasmic (Homo sapiens), O75874 [R132H]; assay: Inhibition of human C-terminal His8-tagged IDH1-R132H mutant expressed in Escherichia coli Rosetta cells assessed as inhibition of ketoreductase activity measured as NADPH consumption preincubated for 60 mins followed by addition of NADPH and alpha-KG as substrate measured after 50 mins using Mg2+ …
[21] = system: Isocitrate dehydrogenase [NADP] cytoplasmic (Homo sapiens), O75874 [R132H]; assay: as §2, with “IDH1-R132H” for “IDH1-R132C”, “20” for “10”, “substrate in presence of Mg2+” for “substrate”, “spectrophotometric” for “fluorescence”
Outline: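 Orthogonal confirmation assay: IDH1-R132H ketoreductase activity with NADPH detected by absorbance. Positives retested in 8-point dose.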

[22] = system: Isocitrate dehydrogenase [NADP] cytoplasmic (Homo sapiens), O75874 [R132H]; assay: Inhibition of human C-terminal His8-tagged IDH1-R132H mutant expressed in Escherichia coli Rosetta assessed as inhibition of ketoreductase activity by measuring NADPH consumption preincubated for 10 mins followed by addition of NADPH and alpha-KG as substrate by fluorescence method
Outline: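 Purified IDH1-R132H incubated with α-KG and NADPH; direct kinetic read of falling NADPH fluorescence, run in dose. Enzyme concentration kept below that of the screening assays so inhibitor stays far above enzyme. IC50 values are geometric means of at least three independent experiments.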

[23] = Cytotoxicity against human THP1 cells assessed as decrease in intracellular ATP levels at >10 uM measured after 72 hrs by CellTiter-Glo assay; type: toxicity, cell-based; details: thp-1, 72 h
[24] = Cytotoxicity against human U937 cells assessed as decrease in intracellular ATP levels up to 10 uM measured after 72 hrs by CellTiter-Glo assay; type: toxicity, cell-based; details: u-937, 72 h
[25] = Cytotoxicity against human U937 cells assessed as decrease in intracellular ATP levels at >10 uM measured after 72 hrs by CellTiter-Glo assay; type: toxicity, cell-based; details: u-937, 72 h
[26] = biological target: Isocitrate dehydrogenase [NADP], mitochondrial (Homo sapiens) (UniProt P48735); assay: Inhibition of human C-terminal FLAG-tagged IDH2-R140Q mutant (1 to 452 residues) expressed in baculovirus infeceted sf9 cells assessed as inhibition of ketoreductase activity preincubated for 10 mins followed by addition of NADPH and alpha-KG as substrate by fluorescence method

## C[C@@H]1CN([C@@H](C)CO)S(=O)(=O)c2ccc(C#Cc3cccc(F)c3)cc2O[C@H]1CN(C)C(=O)NC1CCCCC1
[1]
  inhibition: Active
[2]
  IC50: 50 to 57 nM
[3]
  IC50: 2500 nM
[4]
  IC50: > 20000 nM
[5]
  ΔTm: 3.7 °C
[6]
  ΔTm: 1.4 °C
[7]
  inhibition: Dose-dependent effect
[8]
  EC50: 300 nM
[9]
  inhibition: Active
[10]
  inhibition: Active
[11]
  solubility thermodynamic at 18 h, 100 µM: 5 µM (≈ 2.86 µg/mL)
[12]
  logD at 67 µM: 5.19
[13]
  half-life at 1 µM: 42 s
[14]
  half-life at 1 µM: 42 s
[15]
  fraction unbound at 5 h, 5 µM: 0.037
[16]
  fraction unbound at 5 h, 5 µM: 0.005
[17]
  Activity: Non-Toxic
[18]
  Activity: Toxic
[19]
  Activity: Non-Toxic
[20]
  inhibition: Active
[21]
  inhibition: Active
[22]
  inhibition: Active
[23]
  Activity: Toxic
[24]
  Activity: Non-Toxic
[25]
  Activity: Toxic
[26]
  IC50: > 20000 nM
